# In the library only some 3.9% were active in any assay of this set; here they are far more common.
# CRFBP-R2 agonist = CRF-BP/CRF-R2 complex agonism; AID 588473; activation, % at 13.2 µM; actives 0.46% (n = 350,000); HEK293 CRF-R2/CRF-BP, calcium dye fluorescence (FLIPR); percent of saturating CRF peptide response;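 active means activation of at least 50%, plus an integration ratio under a set limit after plate pattern correction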
# TAAR1 ag = human TAAR1 agonism; CHO RD-HGA16 TAAR1, Fluo-8 calcium fluorescence; vehicle wells 0%, saturating PEA agonist 100%; actives 0.99% (n = 360,000); activation, % at 3 µM; Q96RJ0;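 active means activation above the mean activation of all test compounds in the run plus 3 SD, cut at about 38% in these data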
# Target sequence (Q96RJ0 whole entry, looked up): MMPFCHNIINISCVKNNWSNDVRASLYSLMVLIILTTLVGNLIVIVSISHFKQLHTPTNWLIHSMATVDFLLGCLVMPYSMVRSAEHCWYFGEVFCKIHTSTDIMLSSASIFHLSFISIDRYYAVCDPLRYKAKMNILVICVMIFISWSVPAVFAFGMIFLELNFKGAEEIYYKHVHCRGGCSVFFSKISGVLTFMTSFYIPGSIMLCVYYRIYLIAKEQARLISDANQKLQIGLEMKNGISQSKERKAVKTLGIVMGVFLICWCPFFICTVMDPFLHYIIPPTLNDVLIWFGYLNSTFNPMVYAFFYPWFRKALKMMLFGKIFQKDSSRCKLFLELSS
#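 Test system: RD-HGA16 (CHO) cells co-expressing Gα16 and hTAAR1 / Benchmarks: DMSO vehicle as 0%, PEA at EC100 as 100% / Repeats: no replicates (n 1) / Measure: % activation from peak over basal fluorescence ratio, DMSO-to-PEA scaled / Timing: 17-24 h plating, Fluo-8 75 min 37 °C, 30 min RT / Technique: kinetic Fluo-8 calcium fluorescence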
# TMEM16A inh = mouse TMEM16A channel inhibition, primary screen; normalized B-score (activity score, 25-100; higher = stronger inhibition) at 10 µM; actives 1.2% (n = 310,000); HEK293 TMEM16A/YFP iodide influx fluorescence, ionomycin; AID 588511; Q8BHY3;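 active means ratio plate-corrected score three or more library SD toward inhibition, starting fluorescence score within five deviations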;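 further: score derived from kinetic fluorescence span divided by baseline fluorescence per well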
# ANO1 activ = activates or potentiates the mouse TMEM16A chloride channel. Q8BHY3. HEK293 TMEM16A/YFP-H148Q/I152L, iodide quench fluorescence; stronger effect = lower value. B-score at 10 µM. actives 0.3% (n = 340,000). AID 623877;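 active means fluorescence-ratio B-score plate-corrected deviation score at least 3 library SD below zero, with starting fluorescence score within 5 deviations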;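 further: channel opened by trigger with iodide after compound preincubation; score built on the fluorescence ratio of max minus min over baseline; more negative score means more quench and so TMEM16A activation or potentiation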
# TAAR1 antagonist = antagonists of human TAAR1; CHO RD-HGA16 TAAR1, Fluo-8 calcium fluorescence, antagonist; inhibition, % at 3 µM; actives 1.5% (n = 360,000);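 active means inhibition above a per-plate cutoff, the mean inhibition of test compounds on that plate plus 3 SD, cut at about 49% in these data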
#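 Assay system: CHO-derived RD-HGA16 cells stably expressing human TAAR1 plus Gα16. Timing: 140 s kinetic read after compound, 140 s after agonist. Technique: kinetic Fluo-8 calcium fluorescence measurement. Measure: % inhibition of agonist calcium response.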
# CRFBP-R2 block = CRF-BP/CRF-R2 complex antagonism. HEK293 CRF-R2/CRF-BP, CRF-induced calcium fluorescence. inhibition, % at 11.8 µM. actives 0.59% (n = 350,000);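 active means inhibition of the ligand-induced calcium signal above about 50% at the single tested concentration, limit read from the data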
# TAAR1 ag conf = confirmation of human TAAR1 agonists; AID 651783; shares compounds with TAAR1 ag; CHO RD-HGA16 TAAR1, Fluo-8 calcium fluorescence; scaled: DMSO 0%, maximal phenethylamine 100%; actives 82% (n = 2,400); activation, % at 3 µM;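 active means activation above a cutoff set at the run's mean compound activation plus 3 SD, cut at about 39% in these data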
# Ga16 nonsel ag = nonselective agonism, TAAR1 counter-screen; shares compounds with TAAR1 ag; CHO-Ga16 parental, Fluo-8 calcium fluorescence; normalized to maximal ATP response, DMSO zero; activation, % at 3 µM; actives 50% (n = 2,400); AID 651787;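 active means activation above the run cutoff, the mean activation over all tested wells plus 3 SD, cut at about 12% in these data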
# TAAR1 desensitize = counter-screen for human TAAR1 agonists: agonists that desensitize TAAR1; shares compounds with TAAR1 ag; CHO RD-HGA16 hTAAR1, Fluo-8 calcium, beta-PEA response inhibition; inhibition, % at 3 µM; actives 46% (n = 2,400); AID 651951;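 active means inhibition above the run cutoff, the mean inhibition of all test compounds plus 3 SD, cut at about 49% in these data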;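 further: beta-PEA stimulus applied at its EC80; loss of beta-PEA calcium signal after compound pretreatment read as receptor desensitization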
# Ga16 nonsel ant = nonselective Ga16 antagonist in TAAR1 agonist counter-screen; CHO-Ga16 ATP-induced calcium, Fluo-8 fluorescence; inhibition, % at 3 µM; shares compounds with TAAR1 ag; actives 39% (n = 2,400);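 active means inhibition above the plate's mean compound inhibition plus 3 SD, computed per plate, cut at about 22% in these data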
# Numbers stand for hits; n = inactive; x = not tested or not shown.
SMILES,CRFBP-R2 agonist,TAAR1 ag,TMEM16A inh,ANO1 activ,TAAR1 antagonist,CRFBP-R2 block,TAAR1 ag conf,Ga16 nonsel ag,TAAR1 desensitize,Ga16 nonsel ant
Cc1c(CNCCc2ccccc2Cl)c(C(=O)O)c(C)n1-c1ccccc1,n,89.6,n,n,64.9,n,92.0,25.2,74.3,n
Cc1cc(C)n2c(Nc3ccc4c(c3)OCCO4)c(-c3cc4ccccc4o3)nc2n1,x,n,x,x,n,x,x,x,x,x
COc1ccc(-c2nnc(SCc3ccccn3)n2C)cc1,n,n,n,n,n,n,x,x,x,x
O=C(CC1SC(N2CCOCC2)=NC1=O)Nc1cc([N+](=O)[O-])ccc1Cl (stereo unspecified),n,n,n,n,n,n,x,x,x,x
Cc1ccccc1Nc1cc(C)c2c(O)cccc2n1,n,n,n,n,n,n,x,x,x,x
O=C(Nc1ccccc1)C1CCCN1S(=O)(=O)c1ccc(Br)cc1 (stereo unspecified),n,n,n,n,n,n,x,x,x,x
OC(c1cc(-c2ccc(C(F)(F)F)cc2)nc(C(F)(F)F)c1)C1CCCCN1 (stereo unspecified),n,81.9,n,n,n,n,81.6,61.7,69.1,69.7
O=C(Nc1ccc(OC(F)F)c(Cl)c1)Nc1ccc2c(c1)OCO2,n,n,n,n,n,n,x,x,x,x
C/C(=N\NC(=O)c1ccccc1)C1C2C=CC(C2)C1(C)C (stereo unspecified),n,n,n,n,n,n,x,x,x,x
Cn1c(CNC(=O)CNS(=O)(=O)c2ccc(F)cc2F)cc(=O)n(C)c1=O,n,n,n,n,n,n,x,x,x,x
Cc1ccc(Nc2cc(C)c3c(O)cccc3n2)cc1C,n,97.9,n,n,54.1,n,96.1,28.3,87.4,24.8
O=C(C1CCCN1S(=O)(=O)c1ccc(Cl)cc1)N1CCCCC1 (stereo unspecified),n,n,n,n,n,n,x,x,x,x
CCn1c(=O)c(C(=O)Nc2ncccc2C)c(O)c2ccccc21,n,58.9,n,n,n,n,n,12.1,n,n
CCC(C)(C)C1CCC2(CC1)NC(=O)N(CC(=O)N1CCN(S(=O)(=O)c3cc(C)ccc3C)CC1)C2=O (stereo unspecified),n,n,n,n,n,n,x,x,x,x
O=C(Nc1cccc(F)c1)N1CCN(C(=O)c2ccco2)CC1,n,n,n,n,n,n,x,x,x,x
CCn1c(SCC(=O)NCC2CCCO2)nnc1-c1ccc(S(=O)(=O)N2CCN(C)CC2)cc1 (stereo unspecified),n,n,n,n,n,n,x,x,x,x
c1ccc(CNc2ncnc3c2cnn3Cc2ccccc2)cc1,n,102,n,n,n,n,82,47,n,25
CSc1nc(N)nc(SCC(=O)c2ccc(C)cc2)c1C#N,n,52.2,n,n,54.1,n,n,n,n,n
CC(C)=C(NC(=O)c1ccccc1)C(=O)Nc1cccc(C)c1,n,n,n,n,n,n,x,x,x,x
Cc1cccc(C)c1-n1nnnc1C(c1ccccc1)N1CCN(C/C=C/c2ccccc2)CC1 (stereo unspecified),x,n,x,x,n,x,x,x,x,x
CCCCC(O)(CCCC)C(=O)NN(C(=O)OC)c1ccc(C)cc1,n,n,n,n,n,n,x,x,x,x
COc1cc(OC)nc(Nc2nc(C(N)Cc3ccc(F)cc3)cs2)n1 (stereo unspecified),x,56.4,x,x,n,x,63.3,37.7,n,34.2
c1ccc2c(c1)CCN(c1nc3cc4c(cc3s1)OCCO4)C2,n,56,n,n,n,n,81,n,n,n
CCCC#Cc1cnc2c(c1)C(=O)N([C@H](C)CO)C[C@H](C)[C@@H](CN(C)C(=O)CCN1CCCCC1)O2,n,n,x,x,n,n,x,x,x,x
O=C(Nc1ccc(Cl)c(Cl)c1)Nc1ccc(Br)cc1F,n,n,n,n,n,n,x,x,x,x
SMILES,CRFBP-R2 agonist,TAAR1 ag,TMEM16A inh,ANO1 activ,TAAR1 antagonist,CRFBP-R2 block,TAAR1 ag conf,Ga16 nonsel ag,TAAR1 desensitize,Ga16 nonsel ant
OC(c1cc(C(F)(F)F)nc2c(C(F)(F)F)cccc12)C1CCCCN1 (stereo unspecified),n,67.2,n,n,50.2,n,67.5,43.6,60.4,53.8
O=C(COc1ccccc1[N+](=O)[O-])Nc1ccc2c(c1)OCO2,n,n,n,n,n,n,x,x,x,x
O=C(NN1C(=O)C2C(c3ccccc3)C=CC(c3ccccc3)C2C1=O)c1ccncc1 (stereo unspecified),n,46.6,n,n,n,n,n,16.0,n,n
O=C(Cn1sc2ccccc2c1=O)Nc1ccc(Cl)cc1,n,55,x,x,n,n,55,30,n,29
Cc1cccc(C(=O)NC(NCCc2ccccc2)C(Cl)(Cl)Cl)c1 (stereo unspecified),n,80,n,n,61,n,69,n,n,n
Cc1cc(C)nc(OC(C(=O)O)C(OCCc2ccccc2)(c2ccccc2)c2ccccc2)n1 (stereo unspecified),n,99,n,n,n,n,126,85,n,n
O=S(=O)(NCCc1ccccc1)c1cccc2cccnc12,n,62.9,n,n,n,n,78.3,n,n,n
O=C(Cn1sc2ccccc2c1=O)Nc1ccc(F)cc1,n,55,x,x,n,n,59,39,n,22
COCCCNCCCOc1ccc(C(C)(C)c2ccccc2)cc1,n,n,n,n,n,n,x,x,x,x
O=C1NC[C@@H](CCCCN2C[C@H](Cc3ccc(O)cc3)N(CCc3ccccc3)C(=O)C2=O)N(Cc2ccccc2)C1=O,x,n,x,x,n,x,x,x,x,x
Cc1ccc(C(=O)NNC(=O)c2ccc(S(=O)(=O)N3CCCCC3)cc2)cc1,n,n,x,n,n,n,x,x,x,x
CC(C)Cc1ccc(C(C)C(=O)Nc2nccs2)cc1 (stereo unspecified),n,104.8,n,n,73.7,n,102.8,50.0,80.6,49.9
O=C(O)c1ccc(N/N=C/c2c(F)cccc2Cl)cc1,n,n,n,n,n,n,x,x,x,x
CCC1(CC)SC(N)=NC1=O,n,n,x,n,n,n,x,x,x,x
CC1Sc2ccc(S(=O)(=O)NCCc3ccccc3)cc2NC1=O (stereo unspecified),n,69.5,n,n,n,n,66.3,n,n,n
CCOc1ccccc1C(=O)N[C@H](C(=O)Nc1nc2c(s1)CCCC2)C(C)C,n,45.6,n,n,n,n,41.2,13.0,n,n

# Bioassay records (PubChem BioAssay)
